# Laboratory results from ChEMBL document CHEMBL1154122, “A comprehensive study of Sansalvamide A derivatives: The structure-activity relationships of 78 derivatives in two pancreatic cancer cell lines” (2009).
# Square brackets hold non-standard residues; d marks the D form. Peptide text beside a SMILES is read from it. * marks the point of attachment. NMeF = CN[C@@H](Cc1ccccc1)C(=O)O; dNMeF = CN[C@H](Cc1ccccc1)C(=O)O; Tic = O=C(O)[C@@H]1Cc2ccccc2CN1; Cha = N[C@@H](CC1CCCCC1)C(=O)O; NMeL = CN[C@@H](CC(C)C)C(=O)O; dNMeL = CN[C@H](CC(C)C)C(=O)O; dNMeV = CN[C@@H](C(=O)O)C(C)C; NMeV = CN[C@H](C(=O)O)C(C)C; Orn = NCCC[C@H](N)C(=O)O; dAbu = CC[C@@H](N)C(=O)O; Abu = CC[C@H](N)C(=O)O; Cbz = O=C(OCc1ccccc1)*; Bn = c1ccc(C*)cc1; Sar = CNCC(=O)O
# Legend:
# [1] = Cytotoxicity against human PL45 cells after 56 hrs by [3H]thymidine uptake assay; format: functional
# Procedure, shortened: (§1)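 Cells seeded at 2000–2500/well in DMEM with L-glutamine, 10% FBS and 1% penicillin-streptomycin. […] After 56 h, 3H-thymidine was added for 16 h more (72 h total), then cells were harvested and counted (CPM). Inhibition = 1 − CPM treated/DMSO; IC50 taken from curves, mean and SEM.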
# [2] = tested on: BXPC-3; assay: Cytotoxicity against human BxPC3 cells after 56 hrs by [3H]thymidine uptake assay; format: functional; procedure, shortened: as §1
Compound,growth inhibition (GI) [1] [%],growth inhibition (GI) [2] [%]
CC(C)C[C@@H]1NC(=O)[C@H](Cc2ccccc2)NC(=O)[C@@H](CO)NC(=O)[C@H](C(C)C)NC(=O)[C@H](CC(C)C)NC1=O (cyclo(FLLV[dS])),32,25
CC[C@H]1NC(=O)[C@H](CC(C)C)NC(=O)[C@H](CC(C)C)NC(=O)[C@H](Cc2ccccc2)NC(=O)[C@H](CC(C)C)NC1=O (cyclo(FLL[dAbu]L)),12,17
CC(C)C[C@@H]1NC(=O)[C@H](Cc2ccccc2)NC(=O)[C@H](CC(C)C)NC(=O)[C@@H](Cc2ccccc2)NC(=O)[C@H](CC(C)C)NC1=O (cyclo(FLL[dF]L)),33,8
CC(C)C[C@@H]1NC(=O)[C@H](Cc2ccccc2)NC(=O)[C@@H](CC(C)C)N(C)C(=O)[C@@H](C(C)C)N(C)C(=O)[C@H](CC(C)C)NC1=O (cyclo(FLL[dNMeV][dNMeL])),22,0
CC(C)C[C@@H]1NC(=O)[C@H](Cc2ccccc2)NC(=O)[C@H](CC(C)C)NC(=O)[C@@H](CO)NC(=O)[C@H](CC(C)C)NC1=O (cyclo(FLL[dS]L)),25,22
CC(C)C[C@@H]1NC(=O)[C@H](C(C)C)NC(=O)[C@H](CC(C)C)N(C)C(=O)[C@H](CC(C)C)NC(=O)[C@H](Cc2ccccc2)NC1=O (cyclo(FL[NMeL]VL)),23,52
CC(C)[C@@H]1NC(=O)[C@H](Cc2ccccc2)NC(=O)[C@@H](COCc2ccccc2)NC(=O)[C@H](C(C)C)NC(=O)[C@H](C(C)C)NC1=O (cyclo(FVVV[dS](Bn))),28,17
CC(C)[C@@H]1NC(=O)[C@H](Cc2ccccc2)NC(=O)[C@@H](CO)NC(=O)[C@H](C(C)C)NC(=O)[C@H](C(C)C)NC1=O (cyclo(FVVV[dS])),7,13
CC[C@H]1NC(=O)[C@H](C(C)C)NC(=O)[C@H](C(C)C)NC(=O)[C@H](Cc2ccccc2)NC(=O)[C@H](C(C)C)NC1=O (cyclo(FVV[dAbu]V)),32,26
CC(C)[C@@H]1NC(=O)[C@H](Cc2ccccc2)NC(=O)[C@H](C(C)C)NC(=O)[C@@H](COCc2ccccc2)NC(=O)[C@H](C(C)C)NC1=O (cyclo(FVV[dS](Bn)V)),0,15
CC(C)[C@@H]1NC(=O)[C@H](Cc2ccccc2)NC(=O)[C@H](C(C)C)NC(=O)[C@@H](CO)NC(=O)[C@H](C(C)C)NC1=O (cyclo(FVV[dS]V)),18,20
CC(C)[C@@H]1NC(=O)[C@H](Cc2ccccc2)NC(=O)[C@H](C(C)C)NC(=O)[C@@H](C(C)C)NC(=O)[C@H](C(C)C)NC1=O (cyclo(FVV[dV]V)),25,11
CC(C)C[C@@H]1NC(=O)[C@H](C(C)C)NC(=O)[C@H](CCCCNC(=O)OCc2ccccc2)NC(=O)[C@H](CC(C)C)N(C)C(=O)[C@H](Cc2ccccc2)NC1=O (cyclo(F[NMeL]K(Cbz)VL)),36,35
CC(C)C[C@@H]1NC(=O)[C@H](C(C)C)NC(=O)[C@H](CCCCN)NC(=O)[C@H](CC(C)C)N(C)C(=O)[C@H](Cc2ccccc2)NC1=O (cyclo(F[NMeL]KVL)),9,11
CC(C)C[C@@H]1NC(=O)[C@H](C(C)C)N(C)C(=O)[C@H](CC(C)C)NC(=O)[C@H](CC(C)C)N(C)C(=O)[C@H](Cc2ccccc2)NC1=O (cyclo(F[NMeL]L[NMeV]L)),0,0
CC(C)C[C@@H]1NC(=O)[C@H](CC(C)C)N(C)C(=O)[C@H](Cc2ccccc2)NC(=O)[C@H](CC(C)C)N(C)C(=O)[C@H](C(C)C)N(C)C1=O (cyclo(F[NMeL]L[NMeV][NMeL])),0,0
CC(C)C[C@@H]1NC(=O)CN(C)C(=O)[C@H](Cc2ccccc2)NC(=O)[C@H](C(C)C)NC(=O)[C@@H](C(C)C)NC1=O (cyclo(F[Sar]L[dV]V)),0,22

Compound,growth inhibition (GI) [1] [%],growth inhibition (GI) [2] [%]
CC(C)C[C@@H]1NC(=O)[C@H](C(C)C)NC(=O)[C@H](CC(C)C)N(C)C(=O)[C@@H](CC(C)C)NC(=O)[C@H](Cc2ccccc2)NC1=O (cyclo(F[dL][NMeL]VL)),25,71
CC(C)C[C@@H]1NC(=O)[C@@H](Cc2ccccc2)NC(=O)[C@@H](CC(C)C)NC(=O)[C@@H](C(C)C)NC(=O)[C@H](CCCCNC(=O)OCc2ccccc2)NC1=O (cyclo(K(Cbz)[dV][dL][dF]L)),12,38
CC(C)C[C@@H]1NC(=O)[C@@H](Cc2ccccc2)NC(=O)[C@@H](CC(C)C)NC(=O)[C@@H](C(C)C)NC(=O)[C@H](CCCCN)NC1=O (cyclo(K[dV][dL][dF]L)),0,28
CC(C)C[C@@H]1NC(=O)[C@H](CC(C)C)NC(=O)[C@@H]2Cc3ccccc3CN2C(=O)[C@H](CC(C)C)NC(=O)[C@H](C(C)C)NC1=O (cyclo(LLVL[Tic])),35,54
CC(C)C[C@@H]1NC(=O)[C@H](CC(C)C)NC(=O)[C@@H](Cc2c[nH]c3ccccc23)NC(=O)[C@H](CC(C)C)NC(=O)[C@H](C(C)C)NC1=O (cyclo(LLVL[dW])),18,30
CC(C)C[C@@H]1NC(=O)[C@H](CC(C)C)NC(=O)[C@@H](Cc2ccc(O)cc2)NC(=O)[C@H](CC(C)C)NC(=O)[C@H](C(C)C)NC1=O (cyclo(LLVL[dY])),11,35
CC(C)C[C@@H]1NC(=O)[C@H](C(C)C)NC(=O)[C@H](CCCN)NC(=O)[C@H](CC(C)C)NC(=O)[C@@H](Cc2ccc(O)cc2)NC1=O (cyclo(L[Orn]VL[dY])),0,0
CC(C)C[C@@H]1NC(=O)[C@@H](Cc2ccccc2)NC(=O)[C@H](C(C)C)NC(=O)[C@@H](CC(C)C)NC(=O)[C@@H](CC(C)C)NC1=O (cyclo(L[dL][dL]V[dF])),21,23
CC[C@@H]1NC(=O)[C@H](CC(C)C)NC(=O)[C@H](CC(C)C)NC(=O)[C@H](Cc2ccccc2)NC(=O)[C@H](CC(C)C)NC1=O (cyclo([Abu]LFLL)),0,0
CC[C@@H]1NC(=O)[C@H](CC(C)C)NC(=O)[C@H](CC(C)C)NC(=O)[C@H](Cc2ccccc2)NC(=O)[C@@H](CC(C)C)NC1=O (cyclo([Abu][dL]FLL)),23,34
CC(C)[C@@H]1NC(=O)[C@H](CC2CCCCC2)NC(=O)[C@H](CO)NC(=O)[C@H](Cc2ccccc2)NC(=O)[C@@H](Cc2ccccc2)N(C)C1=O (cyclo([Cha]V[dNMeF]FS)),11,34
CC(C)C[C@@H]1NC(=O)[C@H](Cc2ccccc2)NC(=O)[C@H](CC(C)C)NC(=O)[C@@H](C(C)C)N(C)C(=O)[C@H](CC2CCCCC2)NC1=O (cyclo([Cha][dNMeV]LFL)),30,49
CC(C)C[C@@H]1NC(=O)[C@H](CC(C)C)NC(=O)[C@H](Cc2ccccc2)N(C)C(=O)[C@H](CC(C)C)NC(=O)[C@H](C(C)C)NC1=O (cyclo([NMeF]LLVL)),30,33
CC(C)C[C@@H]1C(=O)N[C@H](Cc2ccccc2)C(=O)N[C@H](CC(C)C)C(=O)N[C@H](CC(C)C)C(=O)N[C@H](C(C)C)C(=O)N1C (cyclo([dF][dL][dL][dV][dNMeL])),11,30
CC(C)C[C@@H]1C(=O)N[C@H](CC(C)C)C(=O)N(C)[C@H](C(C)C)C(=O)N[C@H](CC(C)C)C(=O)N[C@H](Cc2ccccc2)C(=O)N1C (cyclo([dF][dNMeL][dL][dNMeV][dL])),0,25
CC(C)C[C@@H]1NC(=O)[C@H](C(C)C)NC(=O)[C@H](CC(C)C)N(C)C(=O)[C@@H](CC(C)C)NC(=O)[C@@H](Cc2ccccc2)NC1=O (cyclo([dL][NMeL]VL[dF])),59,58
